Source: ChEMBL document CHEMBL1255285, “Spontaneous deletion of the methicillin resistance determinant, mecA, partially compensates for the fitness cost associated with high-level vancomycin resistance in Staphylococcus aureus” (2008)
Values after ≈ are worked out from the molar mass of the structure shown.

How the values were obtained:
Assay type in all cases: functional
Staphylococcus aureus [1] = assay: Antimicrobial activity against homotypic oxacillin resistant and vancomycin resistant Staphylococcus aureus isolate 5836V32 by broth microdilution method
Method in brief: (§1)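 Broth microdilution MIC in cation-adjusted Mueller-Hinton broth per CLSI (formerly NCCLS) guidelines. Strains were routinely grown in brain heart infusion broth or agar at 37°C with shaking at 220 rpm. Vancomycin-passaged derivatives were raised by serial broth passage through 0.5 to 32 µg/ml vancomycin, then maintained on BHI agar with 32 µg/ml vancomycin.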

Staphylococcus aureus [2] = assay: Antimicrobial activity against oxacillin sensitive and vancomycin resistant Staphylococcus aureus isolate VP32 by broth microdilution method; method in brief: as §1
Staphylococcus aureus [3] = assay: Antimicrobial activity against oxacillin sensitive and vancomycin resistant Staphylococcus aureus isolate 3130VR by broth microdilution method; method in brief: as §1
Staphylococcus aureus [4] = assay: Antimicrobial activity against heterotypic oxacillin resistant and vancomycin intermediate resistant Staphylococcus aureus isolate 5836 by broth microdilution method; method in brief: as §1
Staphylococcus aureus [5] = assay: Antimicrobial activity against homotypic oxacillin resistant and vancomycin resistant Staphylococcus aureus isolate 5827V32 by broth microdilution method; method in brief: as §1
Staphylococcus aureus [6] = assay: Antimicrobial activity against oxacillin sensitive and vancomycin resistant Staphylococcus aureus isolate 5836VR by broth microdilution method
Method in brief: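 MIC by broth microdilution in cation-adjusted Mueller-Hinton broth, following CLSI (formerly NCCLS) guidelines. The isolate came from an MRSA parent passaged in broth through stepwise vancomycin (0.5 to 32 µg/ml). It was then kept on BHI agar with 32 µg/ml vancomycin and selected as unable to grow on 6 µg/ml oxacillin. Routine growth was in BHI at 37°C.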

Staphylococcus aureus [7] = assay: Antimicrobial activity against homotypic oxacillin resistant and vancomycin resistant Staphylococcus aureus isolate 3130V32 by broth microdilution method; method in brief: as §1
Staphylococcus aureus [8] = assay: Antimicrobial activity against oxacillin sensitive and tetracycline and vancomycin resistant Staphylococcus aureus isolate 3130V32deltamecA with mecA::tetM genotype by broth microdilution method; method in brief: as §1
Staphylococcus aureus [9] = assay: Antimicrobial activity against homotypic oxacillin resistant and vancomycin intermediate resistant Staphylococcus aureus isolate 5827 by broth microdilution method; method in brief: as §1
Staphylococcus aureus [10] = assay: Antimicrobial activity against homotypic oxacillin resistant and vancomycin sensitive Staphylococcus aureus isolate 3130 by broth microdilution method; method in brief: as §1
Staphylococcus aureus [11] = assay: Antimicrobial activity against homotypic oxacillin resistant Staphylococcus aureus isolate 450MHomo by broth microdilution method; method in brief: as §1
Staphylococcus aureus [12] = assay: Antimicrobial activity against oxacillin sensitive and tetracycline resistant Staphylococcus aureus isolate 450MHomodeltamecA with mecA::tetM genotype by broth microdilution method; method in brief: as §1
Staphylococcus aureus [13] = assay: Antimicrobial activity against oxacillin sensitive Staphylococcus aureus isolate 450MHomoex with SCCmec excised genotype by broth microdilution method; method in brief: as §1

Which results are given for CN[C@H](CC(C)C)C(=O)N[C@H]1C(=O)N[C@@H](CC(N)=O)C(=O)N[C@H]2C(=O)N[C@H]3C(=O)N[C@H](C(=O)N[C@H](C(=O)O)c4cc(O)cc(O)c4-c4cc3ccc4O)[C@H](O)c3ccc(c(Cl)c3)Oc3cc2cc(c3O[C@@H]2O[C@H](CO)[C@@H](O)[C@H](O)[C@H]2O[C@H]2C[C@](C)(N)[C@H](O)[C@H](C)O2)Oc2ccc(cc2Cl)[C@H]1O [VANCOMYCIN]?
MIC (Staphylococcus aureus [1]): 32 µg/mL (≈ 22.1 µM); MIC (Staphylococcus aureus [2]): 32 µg/mL (≈ 22.1 µM); MIC (Staphylococcus aureus [3]): 32 µg/mL (≈ 22.1 µM); MIC (Staphylococcus aureus [4]): 8 µg/mL (≈ 5.52 µM); MIC (Staphylococcus aureus [5]): 32 µg/mL (≈ 22.1 µM); MIC (Staphylococcus aureus [6]): 32 µg/mL (≈ 22.1 µM); MIC (Staphylococcus aureus [7]): 32 µg/mL (≈ 22.1 µM); MIC (Staphylococcus aureus [8]): 32 µg/mL (≈ 22.1 µM)

How did the MIC (Staphylococcus aureus [9]) turn out when Cc1onc(-c2ccccc2)c1C(=O)N[C@@H]1C(=O)N2[C@@H]1SC(C)(C)[C@@H]2C(=O)O [OXACILLIN] was run?
The MIC was greater than 8 µg/mL.

What about the MIC (Staphylococcus aureus [1]) of the same compound?
The MIC was greater than 8 µg/mL.

And the MIC (Staphylococcus aureus [2])?
The MIC was 0.5 µg/mL (≈ 1.25 µM).

What about the MIC (Staphylococcus aureus [10]) of the same compound?
Its MIC is greater than 8 µg/mL.

What about the MIC (Staphylococcus aureus [3]) of the same compound?
Its MIC is 0.5 µg/mL (≈ 1.25 µM).

And the MIC (Staphylococcus aureus [4])?
The MIC was greater than 8 µg/mL.

What about the MIC (Staphylococcus aureus [5]) of the same compound?
The MIC was greater than 8 µg/mL.

And the MIC (Staphylococcus aureus [11])?
The MIC was greater than 8 µg/mL.

What about the MIC (Staphylococcus aureus [6]) of the same compound?
The MIC was 0.25 µg/mL (≈ 0.623 µM).

And the MIC (Staphylococcus aureus [7])?
Its MIC is greater than 8 µg/mL.

What about the MIC (Staphylococcus aureus [12]) of the same compound?
The MIC was 0.5 µg/mL (≈ 1.25 µM).

And the MIC (Staphylococcus aureus [8])?
Its MIC is 0.5 µg/mL (≈ 1.25 µM).

What about the MIC (Staphylococcus aureus [13]) of the same compound?
The MIC was 0.5 µg/mL (≈ 1.25 µM).
